Article PMC4894453 (Scientific Reports, 2014)
In brackets after ≈: the same amount, converted by molar mass. Entries after “also recorded” stand apart in the source; their conditions may differ.

Experiments:
[1] = system: methicillin-resistant Staphylococcus aureus N315; test: MIC, microbroth dilution, MRSA; assay type: cell-based; conditions: for MIC: Staphylococcus aureus, MRSA, read-out: MIC against Gram-positive bacteria, MRSA; for MIC against Gram-positive bacteria, MRSA: S. aureus N315, 18–20 h
Summary of the method: (§1)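 CLSI microbroth dilution in Mueller-Hinton broth. Test compound at final 200–0.1 μg/ml, diluted from 10 mg/ml DMSO stocks. Plates incubated 18–20 h. MIC is the lowest concentration preventing visible growth.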

[2] = system: Streptococcus pyogenes ATCC 700294; test: MIC, microbroth dilution, Streptococcus pyogenes; assay type: cell-based; conditions: for MIC: Streptococcus pyogenes, ATCC700294, read-out: MIC against Gram-positive bacteria, SP; for MIC against Gram-positive bacteria, SP: Streptococcus pyogenes ATCC 700294, 18–20 h
[3] = system: Streptococcus pneumoniae R6; test: MIC, microbroth dilution, Streptococcus pneumoniae; assay type: cell-based; conditions: for MIC: Streptococcus pneumoniae, R6, read-out: MIC against Gram-positive bacteria, SPn; for MIC against Gram-positive bacteria, SPn: Streptococcus pneumoniae R6, 18–20 h
Summary of the method: as §1

[4] = system: Bacillus subtilis ATCC 23857; test: MIC, microbroth dilution, Bacillus subtilis; assay type: cell-based; conditions: for MIC: Bacillus subtilis, ATCC23857, read-out: MIC against Gram-positive bacteria, BS; for MIC against Gram-positive bacteria, BS: Bacillus subtilis ATCC 23857, 18–20 h
Summary of the method: as §1

[5] = system: Vero cells (kidney epithelial cells; ATCC CCL-81); test: Cytotoxicity, CellTiter-Glo viability; assay type: cell-based; conditions: for Selectivity index: Cytotox IC50/MIC against methicillin-susceptible S. aureus Newman; for Cytotox IC50: Vero kidney cells, 72 h, 50% reduction of viability
Summary of the method: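 Vero kidney epithelial cells exposed 72 h to test compound (final 200–0.1 μg/ml in DMEM; diluted from 10 mg/ml DMSO stocks). Viability read by CellTiter-Glo luminescence. IC50 is the concentration giving 50% viability loss, from curve fitting. Selectivity index is the cytotoxic IC50 divided by the MIC against S. aureus Newman.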

[6] = system: Bacillus anthracis sterne; test: microbe, parasite or virus in culture; assay type: cell-based; conditions: for MIC: Bacillus anthracis, read-out: MIC against Gram-positive bacteria, BA; for MIC against Gram-positive bacteria, BA: 18–20 h
[7] = system: Enterococcus faecalis ATCC 33186; test: MIC, microbroth dilution, Enterococcus faecalis; assay type: cell-based; conditions: Mueller-Hinton broth, 18–20 h; for MIC: Enterococcus faecalis, ATCC33186, read-out: MIC against Gram-positive bacteria, EF, Enterococcus faecalis ATCC 33186; for MIC against Gram-positive bacteria, EF: Enterococcus faecalis ATCC 33186
[8] = system: Clostridium difficile BAA 1803; test: MIC, microbroth dilution, anaerobic, Clostridium difficile; assay type: cell-based; conditions: for MIC: Clostridioides difficile, BAA1803, 24 h, read-out: MIC against Gram-positive bacteria, CD, Clostridium difficile BAA 1803; for MIC / MIC against Gram-positive bacteria, CD: Brain-heart infusion broth, 24 h, anaerobic; for MIC against Gram-positive bacteria, CD: Clostridium difficile BAA 1803
[9] = system: panel of clinical relevant Gram-positive pathogens; test: MIC, statements over the Gram-positive panel; assay type: cell-based; conditions: for MIC: read-out: MIC over the Gram-positive panel
S. aureus Newman [10] = test: Membrane permeability by flow cytometry with propidium iodide; assay type: cell-based, Staphylococcus aureus; conditions: 10 μM, 30 min, concentrations causing dissipation of the membrane potential
Summary of the method: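 S. aureus Newman grown in Mueller-Hinton II broth to OD600 ≈ 0.3 and exposed to test compound at 10 μM for 30 min. Propidium iodide (10 μM) added for 10 min in the dark. Flow cytometry: 10,000 events, 488 nm excitation, red fluorescence; event histograms compared. Thioridazine at 100 μg/mL served as positive control.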

S. aureus Newman [11] = test: Membrane potential by flow cytometry with DiOC2; assay type: cell-based, Staphylococcus aureus; conditions: 10 μM, 30 min, DiOC2(3)
Summary of the method: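 Exponential-phase S. aureus Newman (OD600 ≈ 0.3, Mueller-Hinton II broth) treated with test compound at 100, 10 or 1 μM for 30 min at 37°C. Cells stained 5 min with 30 μM DiOC2(3) and run on flow cytometry (10,000 events, 488 nm excitation, green and red emission). Red/green fluorescence ratio histograms compared. CCCP was the positive control; at least two independent samples.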

S. aureus Newman [12] = test: Macromolecular synthesis, radiolabelled precursors; assay type: cell-based, Staphylococcus aureus; conditions: 1 and 4 × MIC, 20 min
Summary of the method: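 Three independent S. aureus Newman cultures grown to mid-log phase (OD600 ≈ 0.3), then pulsed with 1 μCi/mL [methyl-3H]thymidine, [5,6-3H]uridine or [4,5-3H]leucine. After 5 min, test compound added at 1 and 4× its Newman MIC for 20 min at 37°C. Cold 10% TCA precipitates collected on GF/C filters, washed with 95% ethanol and counted by scintillation; expressed as relative percent activity. Controls: novobiocin, rifampicin, tetracycline.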

[13] = system: methicillin-susceptible Staphylococcus aureus Newman; test: MIC, microbroth dilution, MSSA; assay type: cell-based; conditions: for fold improvement in activity over reutericyclin: S. aureus, strain not given; for MIC against Gram-positive bacteria, MSSA: S. aureus Newman, 18–20 h
Summary of the method: as §1

[14] = system: erythrocytes of defibrinated sheep blood; test: Hemolysis assay; assay type: cell-based; conditions: sheep erythrocytes 5% in PBS, 37°C, 90 min
Summary of the method: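 Defibrinated sheep blood spun at 350 rcf for 20 min; plasma and buffy coat discarded. Erythrocytes washed three times in PBS pH 7.4, then made to a 5% v/v suspension. Suspension mixed 1:1 with two-fold serial dilutions of test compound, with Triton X-100 as positive control. Incubated 37°C for 90 min and centrifuged; supernatant OD540 read. Lysis = (sample − blank)/positive control; EC50 from curve fitting.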

| Compound | MIC [1] | MIC [2] | MIC [3] | MIC [4] | Selectivity index [5] | MIC [6] | MIC [7] | MIC [8] | physical integrity of the S. aureus membrane (propidium iodide uptake) (S. aureus Newman [10]) | dissipation of the membrane potential (S. aureus Newman [11]) | biosynthesis of DNA, RNA and protein (S. aureus Newman [12]) | MIC against Gram-positive bacteria, EF [7] | MIC [9] | MIC against Gram-positive bacteria, MSSA [13] | other results |
| --- | --- | --- | --- | --- | --- | --- | --- | --- | --- | --- | --- | --- | --- | --- | --- |
| CCCCC(=O)N1C(=O)/C(=C(/C)O)C(=O)C1CC(C)C (stereo not shown) [Compound 3, (Z)-3-(1-hydroxyethylidene)-5-isobutyl-1-pentanoylpyrrolidine-2,4-dione] | 12.5 µg/mL (≈ 44.4 µM) | 12.5 µg/mL (≈ 44.4 µM) | 6.25 µg/mL (≈ 22.2 µM) | 100 µg/mL (≈ 355 µM) | 1 | > 200 µg/mL | 50 µg/mL (≈ 178 µM) | 16 µg/mL (≈ 56.9 µM) | – | – | – | – | – | – | fold less active than reutericyclin ([9]; Gram-positive panel (most bacteria)): ≥ 32 fold |
| C/C(O)=C1\C(=O)C(CC(C)C)N(C(=O)C=Cc2ccccc2)C1=O (stereo not shown) [Compound 4, (Z)-1-cinnamoyl-3-(1-hydroxyethylidene)-5-isobutylpyrrolidine-2,4-dione] | 1.6 µg/mL (≈ 4.89 µM) | 25 µg/mL (≈ 76.4 µM) | 3.13 µg/mL (≈ 9.56 µM) | 25 µg/mL (≈ 76.4 µM) | 2 | > 200 µg/mL | 12.5 µg/mL (≈ 38.2 µM) | 8 µg/mL (≈ 24.4 µM) | – | – | – | – | – | – | fold better activity than 3 throughout the panel ([9]; Gram-positive panel, compared to 3): ≤ 8 fold |
| C/C(O)=C1\C(=O)C(CC(C)C)N(C(=O)CCCCCc2ccccc2)C1=O (stereo not shown) [Compound 5, (Z)-3-(1-hydroxyethylidene)-5-isobutyl-1-(6-phenylhexanoyl)pyrrolidine-2,4-dione] | < 0.1 µg/mL | 3.13 µg/mL (≈ 8.43 µM) | 0.78 µg/mL (≈ 2.1 µM) | 1.56 µg/mL (≈ 4.2 µM) | 14 | > 200 µg/mL | – | – | did not disrupt the physical integrity | slightly lower than reutericyclin | reduced | 0.78 µg/mL (≈ 2.1 µM) | – | – | fold improvement in activity over reutericyclin ([1]; MRSA N315): 4 fold; fold improvement in activity over reutericyclin ([2]; Strep. pyogenes): 2 fold; fold improvement in activity over reutericyclin ([3]; Strep. pneumoniae): 4 fold |
| CCCCCCC/C=C/C(=O)N1C(=O)/C(=C(\O)CCCC)C(=O)C1CC(C)C (stereo not shown) [Compound 6, (Z)-1-((E)-dec-2-enoyl)-3-(1-hydroxypentylidene)-5-isobutylpyrrolidine-2,4-dione] | < 0.1 µg/mL | 3.13 µg/mL (≈ 7.99 µM) | 3.13 µg/mL (≈ 7.99 µM) | 0.39 µg/mL (≈ 0.996 µM) | >58 | 0.39 µg/mL (≈ 0.996 µM) | 0.2 µg/mL (≈ 0.511 µM) | < 0.03 µg/mL | did not disrupt the physical integrity | slightly lower than reutericyclin; also recorded: did not rapidly dissipate the membrane potential | – | – | < 1 µg/mL | – | fold improvement in activity over reutericyclin [13]: > 4 fold; fold improvement in activity over reutericyclin ([8]; C. difficile): > 3 fold |
| CCCCCCC/C=C/C(=O)N1C(=O)/C(=C(\O)c2ccccc2)C(=O)C1CC(C)C (stereo not shown) [Compound 7, (Z)-1-((E)-dec-2-enoyl)-3-(hydroxy(phenyl)methylene)-5-isobutylpyrrolidine-2,4-dione] | < 0.1 µg/mL | 12.5 µg/mL (≈ 30.4 µM) | 12.5 µg/mL (≈ 30.4 µM) | 0.78 µg/mL (≈ 1.9 µM) | >125 | > 200 µg/mL | 0.39 µg/mL (≈ 0.948 µM) | 0.75 µg/mL (≈ 1.82 µM) | – | – | – | – | < 1 µg/mL | <0.1 µg/mL | – |
| CCCCCCC/C=C/C(=O)N1C(=O)/C(=C(\O)C2CCN(C(=O)OC(C)(C)C)CC2)C(=O)[C@H]1CC(C)C [Compound 10, tert-butyl4-((Z)-((R)-1-((E)-dec-2-enoyl)-5-isobutyl-2,4-dioxopyrrolidin-3-ylidene)(hydroxy)methyl) piperidine-1-carboxylate] | – | – | – | – | – | – | – | – | – | – | – | 0.39 µg/mL (≈ 0.752 µM) | – | 0.40 µg/mL (≈ 0.771 µM) | MIC against Gram-positive bacteria, MRSA [1]: 0.2 µg/mL (≈ 0.386 µM); MIC against Gram-positive bacteria, SP [2]: 3.13 µg/mL (≈ 6.03 µM); MIC against Gram-positive bacteria, SPn [3]: 3.13 µg/mL (≈ 6.03 µM); MIC against Gram-positive bacteria, BS [4]: 1.56 µg/mL (≈ 3.01 µM); Cytotox IC50 [5]: 14.22 µg/mL; Hemolysis EC50 [14]: 61.61 µg/mL; MIC against Gram-positive bacteria, BA [6]: 0.78 µg/mL (≈ 1.5 µM); MIC against Gram-positive bacteria, CD [8]: 0.25 µg/mL (≈ 0.482 µM) |
| CCCCCCC/C=C/C(=O)N1C(=O)/C(=C(\O)c2ccc(F)cc2)C(=O)C1CC(C)C (stereo not shown) [Compound 13, (Z)-1-((E)-dec-2-enoyl)-3-((4-fluorophenyl)(hydroxy)methylene)-5-isobutylpyrrolidine-2,4-dione] | < 0.1 µg/mL | 6.25 µg/mL (≈ 14.6 µM) | 12.5 µg/mL (≈ 29.1 µM) | 0.39 µg/mL (≈ 0.908 µM) | 67 | 0.39 µg/mL (≈ 0.908 µM) | 0.2 µg/mL (≈ 0.466 µM) | < 0.03 µg/mL | did not disrupt the physical integrity | reduced the membrane potential in a manner similar to reutericyclin | reduced | – | < 1 µg/mL | – | – |
| CCCCCCC/C=C/C(=O)N1C(=O)/C(=C(/C)O)C(=O)C1CCCCN (stereo not shown) [Compound 17, (Z)-5-(4-aminobutyl)-1-((E)-dec-2-enoyl)-3-(1-hydroxyethylidene)pyrrolidine-2,4-dione] | 200 µg/mL (≈ 549 µM) | > 200 µg/mL | > 200 µg/mL | > 200 µg/mL | 1 | > 200 µg/mL | 50 µg/mL (≈ 137 µM) | > 64 µg/mL | – | reduced their ability to dissipate the membrane potential | – | – | – | – | – |
| CCCCCCC/C=C/C(=O)N1C(=O)/C(=C(/C)O)C(=O)C1Cc1ccc(OC(C)(C)C)cc1 (stereo not shown) [Compound 20, (Z)-5-(4-(tert-butoxy)benzyl)-1-((E)-dec-2-enoyl)-3-(1-hydroxyethylidene)pyrrolidine-2,4-dione] | < 0.1 µg/mL | 12.5 µg/mL (≈ 27.4 µM) | 6.25 µg/mL (≈ 13.7 µM) | 1.56 µg/mL (≈ 3.42 µM) | >115 | 200 µg/mL (≈ 439 µM) | 0.78 µg/mL (≈ 1.71 µM) | 0.25 µg/mL (≈ 0.549 µM) | – | – | – | – | – | <0.1 µg/mL | fold improvement in activity over reutericyclin [13]: > 4 fold |
| (Z)-1-((E)-dec-2-enoyl)-3-(1-hydroxyethylidene)-5-isobutylpyrrolidine-2,4-dione [Compound 1, reference compound] | – | – | – | – | – | – | – | – | did not disrupt the physical integrity | – | reduced | 0.20 µg/mL | – | 0.78 µg/mL | MIC against Gram-positive bacteria, MRSA [1]: 0.4 µg/mL; MIC against Gram-positive bacteria, SP [2]: 6.25 µg/mL; MIC against Gram-positive bacteria, SPn [3]: 3.13 µg/mL; dissipation of the membrane potential (S. aureus Newman [11]; listed as reutericyclin): completely dissipated; MIC against Gram-positive bacteria, BS [4]: 0.39 µg/mL; Cytotox IC50 [5]: 7.46 µg/mL; Cytotox IC50 ([5]; listed as reutericyclin): 7.5 µg/mL; Hemolysis EC50 [14]: 27.87 µg/mL; MIC against Gram-positive bacteria, BA [6]: 0.20 µg/mL; MIC against Gram-positive bacteria, CD [8]: 0.09 µg/mL |
